# High-throughput results deposited in PubChem BioAssay by several laboratories.
# Pyk2 oligo antag – blocks oligomerization of human Pyk2 in cells. Q14289. hit rate 0.83% among 99,000. z-score (the deposit names both 25 µM and 10 µM). AID 1347419. Q293 cells, Pyk2 FERM NanoBiT luminescence; hits give low values;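 active = Z-score of -3 or lower, scaled per plate to the spread of control and sample wells; inactive = z-score above -3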;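 also: negative z-score means lost luminescence so less FERM oligomerization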
# Target sequence (Q14289 whole entry, looked up): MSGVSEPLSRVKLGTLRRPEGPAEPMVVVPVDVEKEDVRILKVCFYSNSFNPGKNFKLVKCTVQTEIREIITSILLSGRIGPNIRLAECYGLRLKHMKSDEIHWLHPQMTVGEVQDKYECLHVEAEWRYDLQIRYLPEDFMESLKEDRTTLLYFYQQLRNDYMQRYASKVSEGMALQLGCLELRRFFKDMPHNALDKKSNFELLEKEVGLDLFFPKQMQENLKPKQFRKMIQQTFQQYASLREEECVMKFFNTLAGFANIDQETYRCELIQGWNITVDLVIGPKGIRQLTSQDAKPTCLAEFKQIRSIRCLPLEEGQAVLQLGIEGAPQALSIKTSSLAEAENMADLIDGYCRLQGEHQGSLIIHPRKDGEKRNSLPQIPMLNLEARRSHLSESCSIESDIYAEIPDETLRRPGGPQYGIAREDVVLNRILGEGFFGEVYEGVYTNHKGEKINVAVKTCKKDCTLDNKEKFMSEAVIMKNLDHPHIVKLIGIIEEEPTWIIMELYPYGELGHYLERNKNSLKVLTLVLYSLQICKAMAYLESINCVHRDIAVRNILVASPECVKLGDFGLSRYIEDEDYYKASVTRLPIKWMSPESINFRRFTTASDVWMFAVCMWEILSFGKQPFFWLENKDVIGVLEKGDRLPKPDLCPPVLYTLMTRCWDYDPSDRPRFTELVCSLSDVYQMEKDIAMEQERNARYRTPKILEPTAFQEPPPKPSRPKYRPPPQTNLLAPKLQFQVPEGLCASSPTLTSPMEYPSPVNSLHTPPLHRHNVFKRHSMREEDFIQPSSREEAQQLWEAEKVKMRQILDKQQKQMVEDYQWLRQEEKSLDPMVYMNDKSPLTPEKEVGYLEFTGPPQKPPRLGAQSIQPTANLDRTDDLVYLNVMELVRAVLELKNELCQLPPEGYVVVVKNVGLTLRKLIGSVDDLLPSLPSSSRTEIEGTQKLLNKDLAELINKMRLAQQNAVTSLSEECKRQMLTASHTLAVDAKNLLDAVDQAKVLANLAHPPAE
# H69AR growth 86K – growth inhibitors of human H69AR lung tumor cells. H69AR lung tumor viability, ATP luminescence, 72 h; hits give low values. viability, % at 10 µM. hit rate 6% among 85,000. AID 598;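 active = viability at or below 40%; inactive = viability above 40%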;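 also: multidrug resistant small cell line overexpressing MRP-1 efflux transporter; 100% = mean luminescence of untreated control wells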
# PTEN del growth – PTEN-deleted cell growth suppression | hit rate 1.2% among 140,000 | HCT116 PTEN-null viability, CellTiter-Glo, 60 h; hits give low values | viability, % at 10 µM;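 active = viability at or below a set limit, 4 SD under the median of all tested compounds, cut at about 3.7% in these data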;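 also: PTEN knockout HCT116 line with beta catenin targeted HCT116 as companion control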
# bCat KO growth – beta-catenin-lacking colon tumor cell growth suppression. HCT116 beta-catenin knockout viability, CellTiter-Glo, 60 h; hits give low values. viability, % at 10 µM. hit rate 1.5% among 140,000. AID 818;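 active = viability at or under a set limit, the compound median less 4 SD, cut at about 6% in these data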;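 also: 0% = Hyamine 1622 control at 20 µM and 100% = untreated cell control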
# Lung fibro prol – blocks proliferation of human lung fibroblasts. LL 47 human lung fibroblast viability, ATP luminescence; hits give low values. viability, % at 10 µM. hit rate 1.1% among 85,000;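 active = viability at or below 50% in the single dose screen; inactive = viability above 50%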;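 also: compound exposure lasted 72 h before the ATP readout; 100% = median luminescence of untreated cell-only wells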
#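 Test system: LL 47 human lung fibroblasts; Quantity: 1,150 cells/well; Buffer or medium: IMEM plus 15% FBS; Dosing: tenfold compound dosing solution, DMSO at 0.1%; Timing: overnight cell rest, 72 h compound treatment at 37 °C; Detection: ATP-based CellTiter-Glo luminescent readout; Read-out basis: viability percentage against median untreated-cell control; Controls: cell-only wells, no compound.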
# HUVEC prolif 384 – blocks proliferation of human endothelial cells. HUVEC proliferation, CellTiter-Glo luminescence, 72 h; hits give low values. viability, % at 10 µM (by protocol). hit rate 1.1% among 86,000. AID 648;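 active = viability at or below 30%; inactive = viability above 30%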;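 also: 100% = median luminescence of DMSO-only cell control wells on each plate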
# * marks the source's active call; other numbers are inactive results; . = no result given. Only a selection was taken, and hits are over-represented in it overall.
SMILES,Pyk2 oligo antag,H69AR growth 86K,PTEN del growth,bCat KO growth,Lung fibro prol,HUVEC prolif 384
CCOC(=O)CS(=O)(=O)c1nc(-c2ccccc2)cc(C(F)(F)F)n1,0.51,1.6*,95.3,93.0,3.8*,12.2*
CCc1nnc(NC(=O)c2ccc(S(=O)(=O)N3CCCCC3C)cc2)s1 (stereo not given),-0.62,79.4,94.5,104.8,100.5,92.9
CCOC(=O)CC(=O)CSc1nc2c(c(C)c1C#N)CCC2,0.94,12.1*,82.3,94.2,103.5,78.5
O=C(N/N=C/C=C/c1ccccc1)c1cccc(Br)c1,0.07,37.5*,57.1,58.6,77.0,79.7
COc1ccc(OC(=O)CN2C(=O)C3C4CCC(C4)C3C2=O)cc1 (stereo not given),.,.,93.3,94.7,.,.
O=C(O)c1cccc(Nc2nc(-c3cccnc3)nc3ccccc23)c1,.,.,90.5,94.1,.,.
CCn1cc(C(=O)NCCc2ccccc2)c(=O)c2cc(F)c(N3CCN(C)CC3)cc21,0.69,42.3,53.0,51.4,79.3,17.3*
Cc1ccccc1C(=O)NC1CCN(CC(=O)Nc2nccs2)CC1,-0.56,16.0*,110.5,97.0,94.3,97.6
O=C(/C=C/c1ccco1)NC(=S)Nc1ccc(O)c(-c2nc3ccccc3s2)c1,.,.,7.5,2.2*,.,.
CC(NC(=O)CSCc1ccccc1Br)c1ccccc1 (stereo not given),.,.,91.1,92.7,.,.
N#Cc1ccc2ccn(CC(=O)NCc3ccccc3)c2c1,0.79,36.1*,25.3,26.1,92.4,74.7
COc1ccc(/C=C/c2cc(-c3ccc(C)cc3)o[n+]2C)cc1,-2.12,.,1.5*,1.2*,.,.
Cc1nc(N)sc1-c1csc(Nc2ccccn2)n1,1.55,71.6,93.7,93.7,93.1,88.6
Cc1ccc2[nH]c3c(c2c1)CCC3=O,0.9,95.6,93.4,107.9,106.2,32.0
COc1ccc(-n2nc(C(=O)Nc3ccc4c(c3)OCO4)c3ccccc3c2=O)c(OC)c1,-1.19,7.0*,19.6,10.6,94.3,72.1
COCc1cc(C)nc(OCC(=O)N/N=C\c2cc(C)n(-c3cccc(C(F)(F)F)c3)c2C)c1C#N,0.47,.,102.5,105.2,.,.
CC(C)(C)CC(C)(C)NCC(O)COc1c(F)cc(Br)cc1F (stereo not given),1.23,9.7*,25.9,13.1,76.2,98.6
CCn1cc(C(=O)N[C@H](C)c2ccccc2)c(=O)c2cc(F)c(N3CCN(C)CC3)cc21,-0.37,9.7*,62.0,43.9,77.6,47.1
COC(=O)C1CCCN1S(=O)(=O)c1ccc2ccccc2c1 (stereo not given),2.74,33.2*,54.0,58.0,90.5,100.4
CCOC(=O)c1ccc2c(c1)nc(COc1ccc3ccccc3c1)n2CC,-0.12,24.1*,76.7,78.3,99.1,78.0
O=c1c2ccccc2nc(/C=C/c2ccc([N+](=O)[O-])o2)n1CCCO,-0.47,.,1.3*,1.5*,.,.
CN(C)c1ccc(C(c2nnnn2C2CCCCC2)N2CCN(C(=O)c3ccco3)CC2)cc1 (stereo not given),.,99.7,.,.,99.3,104.3
CSc1nc(N(C)CCO)c2sc3nc(-c4ccco4)c4c(c3c2n1)CCC4,0.6,.,91.9,96.2,.,.
CCN1CCN(CC(=O)NC2CCCCC2)C(=O)C1=O,.,96.1,108.3,94.0,94.7,104.4
CCOc1ccc(C(=O)Nc2ccc(NC(=O)c3ccco3)c(Cl)c2)cc1Cl,0.67,14.1*,12.8,14.6,65.6,31.4
SMILES,Pyk2 oligo antag,H69AR growth 86K,PTEN del growth,bCat KO growth,Lung fibro prol,HUVEC prolif 384
Cc1ccc(S(=O)(=O)NC(=O)c2ccc(Br)o2)cc1,.,.,92.6,89.3,.,.
CCn1c(SCC(=O)c2ccc(O)c(O)c2)nnc1-c1ccccc1,0.62,.,66.2,65.2,.,.
Cc1ccc(C)c(OCC(O)CN2CCC(CN3C(=O)c4cccc5cccc(c45)C3=O)CC2)c1 (stereo not given),.,.,1.2*,1.2*,.,.
CCOC(=O)CC1=C(C(=O)OCC)C(c2ccc(C)o2)C(C#N)=C(N)O1 (stereo not given),-0.17,103.0,95.7,86.0,93.8,107.6
COc1ccc(Cn2c(C)c(C)c(C#N)c2NC(=O)Nc2ccc(Cl)cc2)cc1,0.11,35.0*,99.5,97.1,74.1,63.1
Cc1cccc(Nc2nc(N)c([N+](=O)[O-])c(N3CC(C)CC(C)C3)n2)c1 (stereo not given),.,.,1.8*,1.4*,.,.
COC(=O)CCS(=O)(=O)c1nc(-c2ccccc2)cc(C(F)(F)F)n1,-2.49,1.4*,84.0,87.8,27.5*,55.5
CCOCC(=O)Nc1cccc(C(=O)OCC)c1,0.7,20.8*,95.0,97.3,104.8,97.1
COC(=O)c1ccc(-n2nnnc2SCc2ccccc2OC)cc1,-1.02,37.0*,43.0,28.8,97.8,88.8
OC(CN1CCN(c2ccccn2)CC1)Cn1c2ccc(Cl)cc2c2cc(Cl)ccc21 (stereo not given),0.18,1.3*,11.9,13.0,94.1,41.2
CCc1cc(=O)oc2cc(OCC(=O)N3CCc4ccccc43)ccc12,.,79.7,.,.,90.3,76.2
O=C(Nc1ccc(Cl)cc1)N1CCCN(Cc2ccc(F)cc2)C1,1.45,38.7*,0.7*,0.6*,29.3*,65.9
N#Cc1c(/N=C/c2ccco2)oc(-c2ccccc2)c1-c1ccccc1,.,97.6,102.5,97.5,92.0,109.2
O=C1N(Nc2ccccc2)C(c2ccc(Br)cc2)C12CCCCC2 (stereo not given),0.05,19.3*,79.5,81.6,78.1,49.3
O=C(CC1(O)C(=O)N(C/C=C/c2ccccc2)c2ccccc21)c1ccccn1 (stereo not given),-0.63,24.5*,10.0,12.5,56.9,34.1
CN1CCN(C(=O)c2ccc3c(c2)N(Cc2ccc(Cl)cc2)C(=O)c2ccccc2S3=O)CC1 (stereo not given),.,95.1,95.3,80.0,92.3,100.4
COCc1nnc(NC(=O)c2cc(OC)c(OC)cc2[N+](=O)[O-])s1,.,.,94.3,90.5,.,.
COc1ccc2[nH]c(C(O)(Cc3cccnc3)Cc3cccnc3)cc2c1,.,.,81.1,80.8,.,.
CC(=O)OCCCNc1cc(Sc2ccc(C)cc2)c2nonc2c1[N+](=O)[O-],.,.,3.8*,3.6*,.,.
CCCN1C(=O)SC(CC(=O)Nc2ccccc2C)C1=O (stereo not given),0.38,29.7*,68.5,65.5,106.3,92.9
C=CCN1C(=O)N(/C=C/C)c2cccc3cccc1c23,-3.74*,93.5,96.0,93.2,98.7,97.8
CCOc1ccccc1C1C(C(=O)OC)=C(N)OC2=C1C(=O)CCC2 (stereo not given),1.55,86.4,104.4,96.5,102.1,110.5
Cc1[nH]c2c(ccc3ccccc32)c1C1C(CCN)C1(C)C (stereo not given),0.57,4.4*,1.8*,1.9*,2.7*,2.4*
O=C1NC(=S)SC1=C1CCCCCC1,-0.03,93.9,89.3,80.8,92.6,91.4
CCN(CC(=O)NC(=O)NC1CCCCC1)Cc1nc2ccccc2c(=O)[nH]1,0.61,77.4,85.1,93.3,98.2,90.2
CCCCn1c(=N)n(CC(O)COc2ccccc2)c2ccccc21 (stereo not given),2.42,78.2,40.9,51.4,103.3,97.8
CCCc1cc(=O)[nH]c(SCC(=O)N2CCN(S(=O)(=O)c3ccc(C)cc3)C2)n1,.,95.5,90.4,93.6,98.6,98.5
